Source: ChEMBL document CHEMBL4321849, “Biphenyl Acid Derivatives as APJ Receptor Agonists” (J Med Chem, 2019)
≈ marks a conversion by molar mass, not a printed value. Calls of active or inactive are those of the source. The rule behind the calls is not given here.

Legend:
Apelin receptor [1] = target: T1, Apelin receptor (Homo sapiens, UniProt P35414); assay: Agonist activity at human APJ-R expressed in HEK293 cells assessed as inhibition of forskolin- stimulated cAMP accumulation incubated for 30 mins by HTRF assay; assay type: functional, cell-based
T1 sequence (P35414 whole entry): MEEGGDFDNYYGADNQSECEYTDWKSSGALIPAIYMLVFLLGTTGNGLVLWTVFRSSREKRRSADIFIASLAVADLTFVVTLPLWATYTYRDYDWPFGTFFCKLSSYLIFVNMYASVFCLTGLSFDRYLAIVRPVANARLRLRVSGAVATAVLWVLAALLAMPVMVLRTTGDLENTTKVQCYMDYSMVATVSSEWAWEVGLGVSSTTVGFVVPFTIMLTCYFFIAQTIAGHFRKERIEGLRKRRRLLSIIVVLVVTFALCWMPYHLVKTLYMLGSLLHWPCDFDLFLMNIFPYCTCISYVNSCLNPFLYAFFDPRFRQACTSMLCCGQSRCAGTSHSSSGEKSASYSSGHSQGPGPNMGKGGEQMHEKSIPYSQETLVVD

[2] = (§1) Toxicity in isoflurane-anesthetized Sprague-Dawley rat assessed as effect on heart rate at 10 to 1000 ug/min/kg, iv infused into jugular vein for 15 mins with continuous monitoring of hemodynamics followed by monitoring for additional 15 mins after terminating infusion by pressure-volume loop analysis relative to control; assay type: organism-based; conditions: in vivo, 0.25 h
Summary of the method: (§2)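 Male SD rats under isoflurane, instrumented with a Millar PV-loop catheter in the LV and a pressure catheter in the abdominal aorta. After a stable baseline, test agent or N,N-dimethylacetamide vehicle (100 μL/kg/min) infused into the jugular vein for 15 min. Hemodynamics were monitored continuously during infusion and for 15 min after it stopped. n = 7–8 per dose, vehicle n = 10.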

[3] = Plasma concentration in Sprague-Dawley rat at 100 ug/min/kg, iv infused into jugular vein for 15 mins; assay type: ADME, organism-based
Summary of the method: (§3)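 Rats separate from the hemodynamic groups received the same 15 min jugular infusions (n = 3/dose). Plasma concentration (μM) was measured at the end of the 15 min infusion. Washout samples were also taken after stopping the 10 and 1000 μg/kg/min infusions.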

[4] = as §1, with “100” for “10 to 1000”; assay type: organism-based; conditions: in vivo, 0.25 h; summary of the method: as §2
Rattus norvegicus [5] = assay: as §1, with “Acute hemodynamic effect” for “Toxicity”, “increase in cardiac output” for “effect on heart rate”, “100” for “10 to 1000”; assay type: functional; summary of the method: as §2
Apelin receptor [6] = target: T2, Apelin receptor (Rattus norvegicus, UniProt Q9JHG3); assay: Agonist activity at rat APJ-R expressed in HEK293 cells assessed as inhibition of forskolin- stimulated cAMP accumulation incubated for 30 mins by HTRF assay; assay type: functional, cell-based
T2 sequence (Q9JHG3 whole entry): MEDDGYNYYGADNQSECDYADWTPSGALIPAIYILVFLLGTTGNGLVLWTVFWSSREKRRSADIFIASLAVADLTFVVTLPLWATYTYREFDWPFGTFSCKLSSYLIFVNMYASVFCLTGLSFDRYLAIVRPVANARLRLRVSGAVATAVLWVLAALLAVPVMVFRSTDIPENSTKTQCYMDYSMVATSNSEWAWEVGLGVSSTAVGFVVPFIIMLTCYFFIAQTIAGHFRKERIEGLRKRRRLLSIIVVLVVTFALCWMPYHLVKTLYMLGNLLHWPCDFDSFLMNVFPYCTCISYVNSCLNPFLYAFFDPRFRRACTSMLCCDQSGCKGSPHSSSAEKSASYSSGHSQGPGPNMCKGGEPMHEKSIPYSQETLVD

[7] = Plasma concentration in Sprague-Dawley rat at 1000 ug/min/kg, iv infused into jugular vein for 15 mins; assay type: ADME, organism-based; summary of the method: as §3
[8] = Solubility in pH 7.4 buffer using amorphous form; assay type: physicochemical
[9] = Plasma concentration in Sprague-Dawley rat at 10 ug/min/kg, iv infused into jugular vein for 15 mins; assay type: ADME, organism-based; summary of the method: as §3
[10] = as §1, with “blood pressure by measuring transient blood pressure drop” for “heart rate”, “100” for “10 to 1000”; assay type: organism-based; conditions: in vivo, 0.25 h; summary of the method: as §2
Rattus norvegicus [11] = assay: as §1, with “Acute hemodynamic effect” for “Toxicity”, “increase in cardiac output” for “effect on heart rate”, “6” for “10 to 1000”; assay type: functional, organism-based; summary of the method: as §2
[12] = as §1, with “6” for “10 to 1000”; assay type: organism-based; conditions: in vivo, 0.25 h; summary of the method: as §2
[13] = as §1, with “blood pressure by measuring transient blood pressure drop” for “heart rate”, “6” for “10 to 1000”; assay type: organism-based; conditions: in vivo, 0.25 h; summary of the method: as §2
Rattus norvegicus [14] = assay: as §1, with “Acute hemodynamic effect” for “Toxicity”, “increase in cardiac output” for “effect on heart rate”; assay type: functional, organism-based; summary of the method: as §2
[15] = target: T3, Apelin receptor (Homo sapiens) (UniProt P35414); assay: Displacement of [125I]-apelin-13 from human APJ-R expressed in HEK293 cell membranes incubated for 1 hr by radioligand binding assay
T3 sequence (whole entry): T1 sequence (P35414 whole entry)
Summary of the method: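 Membranes from HEK293 cells expressing human APJ-R (1 μg) were incubated with increasing test concentrations and 0.1 nM [125I]-(Pyr1)apelin-13. Buffer was 25 mM HEPES, 10 mM MgCl2, 2 mM EGTA and 0.1% BSA, pH 7.2. Incubation ran 1 h at room temperature. Bound ligand was separated on 0.3% polyethyleneimine-soaked GF/B filters.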

Row | SMILES | EC50 (Apelin receptor [1]) [nM] | other results
1 | CCC[C@@H](NC(=O)c1ccc(-c2cc(Cl)ccc2-c2nc3ccccc3o2)c(C(=O)O)c1)c1ccccc1 | 4900 | 
2 | COc1ccc(NC(=O)c2ccc(Cl)cc2-c2ccc(C(=O)N[C@H](CO)c3ccccc3)cc2C(=O)O)cc1F | 59 | 
3 | CCC[C@@H](NC(=O)c1ccc(-c2c(Cl)cccc2-c2nc3ccccc3[nH]2)c(C(=O)O)c1)c1ccccc1 (stereo in doubt; 15a) [listing 1 of 2 here] | 0.093 | Activity [2]: Non-Toxic; concentration at 0.25 h [3]: 4.4 µM; Activity [4]: Non-Toxic; Activity (Rattus norvegicus [5]): 10%; EC50 (Apelin receptor [6]): 0.12 nM; concentration at 0.25 h [7]: 82 µM; solubility [8]: 660 µg/mL (≈ 1260 µM); concentration at 0.25 h [9]: 0.44 µM; Activity [10]: < 5%
4 | CCC[C@@H](NC(=O)c1ccc(-c2cc(Cl)ccc2-c2nc3cc(OC)ccc3[nH]2)c(C(=O)O)c1)c1ccccc1 | 0.083 | 
5 | CCC[C@@H](NC(=O)c1ccc(-c2c(Cl)cccc2-c2nc3ccccc3[nH]2)c(C(=O)O)c1)c1ccccc1 (stereo in doubt; 12f) | 0.2 | 
6 | CCC[C@@H](NC(=O)c1ccc(-c2ccccc2-c2nc3ccccc3[nH]2)c(C(=O)O)c1)c1ccccc1 | 5.7 | 
7 | CCC[C@@H](NC(=O)c1ccc(-c2c(F)cccc2-c2nc3ccccc3[nH]2)c(C(=O)O)c1)c1ccccc1 | 0.51 | 
8 | COC[C@@H](NC(=O)c1ccc(-c2cc(Cl)ccc2C(=O)Nc2ccc(OC)c(F)c2)c(C(=O)O)c1)c1ccccc1 | 0.19 | 
9 | CCC[C@@H](NC(=O)c1ccc(-c2cc(Cl)ccc2-c2nc3cc(Cl)ccc3[nH]2)c(C(=O)O)c1)c1ccccc1 | 0.31 | 
10 | CCC[C@@H](NC(=O)c1ccc(-c2cc(Cl)ccc2-c2nc3cc(C)ccc3[nH]2)c(C(=O)O)c1)c1ccccc1 | 0.6 | 
11 | CCC[C@@H](NC(=O)c1ccc(-c2c(Cl)cccc2-c2nc3cc(OC)ccc3[nH]2)c(C(=O)O)c1)c1ccccc1 | 0.062 | EC50 (Apelin receptor [6]): 0.12 nM; solubility [8]: 180 µg/mL (≈ 325 µM)
12 | CCC[C@@H](NC(=O)c1ccc(-c2cc(Cl)ccc2-c2nc3ccncc3[nH]2)c(C(=O)O)c1)c1ccccc1 | 19 | 
13 | COC[C@H](NC(=O)c1ccc(-c2cc(Cl)ccc2C(=O)Nc2ccc(OC)c(F)c2)c(C(=O)O)c1)c1ccccc1 | 2.7 | 
14 | CCC[C@@H](NC(=O)c1ccc(-c2c(Cl)cccc2-c2nc3ccccc3[nH]2)c(C(=O)O)c1)c1ccccc1 (stereo in doubt; 15b) | 22 | EC50 (Apelin receptor [6]): 43 nM
15 | CCC[C@@H](NC(=O)c1ccc(-c2cc(Cl)ccc2C(=O)Nc2ccc(OC)c(F)c2)c(C(=O)O)c1)c1ccccc1 | 0.33 | 
16 | CCC[C@@H](NC(=O)c1ccc(-c2c(C)cccc2-c2nc3ccccc3[nH]2)c(C(=O)O)c1)c1ccccc1 | 0.18 | 
17 | CCC[C@@H](NC(=O)c1ccc(-c2cc(C)ccc2-c2nc3ccccc3[nH]2)c(C(=O)O)c1)c1ccccc1 | 1.5 | 
18 | CCC[C@@H](NC(=O)c1ccc(-c2cc(Cl)ccc2-c2nc3cccc(C)c3[nH]2)c(C(=O)O)c1)c1ccccc1 | 51 | 
19 | CCC[C@@H](NC(=O)c1ccc(-c2cc(Cl)ccc2-c2ncc(-c3ccccc3)[nH]2)c(C(=O)O)c1)c1ccccc1 | 7.4 | 
20 | CCC[C@@H](NC(=O)c1ccc(-c2cc(OC)ccc2-c2nc3ccccc3[nH]2)c(C(=O)O)c1)c1ccccc1 | 5.7 | 
21 | COc1ccc(NC(=O)c2ccc(Cl)cc2-c2ccc(C(=O)Nc3ccc4c(c3)CCC4)cc2C(=O)O)cc1F | 29 | 
22 | CCC[C@@H](NC(=O)c1ccc(-c2cccc(Cl)c2-c2nc3ccccc3[nH]2)c(C(=O)O)c1)c1ccccc1 | 2100 | 
23 | CSCC[C@H](NC(=O)[C@@H]1CCCN1C(=O)CNC(=O)[C@H](CCCCN)NC(=O)[C@H](Cc1cnc[nH]1)NC(=O)[C@H](CO)NC(=O)[C@H](CC(C)C)NC(=O)[C@H](CCCNC(=N)N)NC(=O)[C@@H]1CCCN1C(=O)[C@H](CCCNC(=N)N)NC(=O)[C@@H]1CCC(=O)N1)C(=O)N1CCC[C@H]1C(=O)N[C@@H](Cc1ccccc1)C(=O)O |  | Activity (Rattus norvegicus [11]): Active; Activity [12]: Non-Toxic; Activity [13]: Non-Toxic
24 | CCC[C@@H](NC(=O)c1ccc(-c2c(Cl)cccc2-c2nc3ccccc3[nH]2)c(C(=O)O)c1)c1ccccc1 (stereo in doubt; 15a) [listing 2 of 2 here] |  | Activity (Rattus norvegicus [14]): Dose-dependent effect; inhibition [15]: Active
25 | CCC[C@@H](NC(=O)c1ccc(-c2cc(Cl)ccc2-c2nc3ccccc3[nH]2)c(C(=O)O)c1)c1ccccc1 | 1.4 | 
26 | CCC[C@@H](NC(=O)c1ccc(-c2ccc(Cl)cc2-c2nc3ccccc3[nH]2)c(C(=O)O)c1)c1ccccc1 | 9 | 
